PolyA inhibitor – yeast polyadenylation inhibition; activity score, % at 12 µM; AID 1875; 300,000 tested, 0.02% active; S. cerevisiae SKY197-pL101 polyadenylation reporter, beta-gal luminescence; efflux-impaired pdr1/pdr3 knockout yeast; score 100 = 6 SD above DMSO;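 active means lowest replicate activity score at least 50, where 100 means six control SD above control mean; inconclusive means lowest score under 50 but half or more replicates reach 50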;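 further: yeast exposed to compound for 9 h at 30 °C; higher score means more reporter readthrough which indicates perturbed polyadenylation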
CHT PAM – allosterically activates the human high affinity choline transporter; CHT-expressing cells, membrane potential dye, choline EC20; stronger effect = higher value; LV-AA mutant CHT in HEK293 cells; B-score at 10 µM; 310,000 tested, 0.49% active; AID 488977;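 active means initial fluorescence not abnormally high and integrated response B-score, plate-corrected, over 3 SD above library mean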
Target sequence (Q9GZV3 whole entry, looked up): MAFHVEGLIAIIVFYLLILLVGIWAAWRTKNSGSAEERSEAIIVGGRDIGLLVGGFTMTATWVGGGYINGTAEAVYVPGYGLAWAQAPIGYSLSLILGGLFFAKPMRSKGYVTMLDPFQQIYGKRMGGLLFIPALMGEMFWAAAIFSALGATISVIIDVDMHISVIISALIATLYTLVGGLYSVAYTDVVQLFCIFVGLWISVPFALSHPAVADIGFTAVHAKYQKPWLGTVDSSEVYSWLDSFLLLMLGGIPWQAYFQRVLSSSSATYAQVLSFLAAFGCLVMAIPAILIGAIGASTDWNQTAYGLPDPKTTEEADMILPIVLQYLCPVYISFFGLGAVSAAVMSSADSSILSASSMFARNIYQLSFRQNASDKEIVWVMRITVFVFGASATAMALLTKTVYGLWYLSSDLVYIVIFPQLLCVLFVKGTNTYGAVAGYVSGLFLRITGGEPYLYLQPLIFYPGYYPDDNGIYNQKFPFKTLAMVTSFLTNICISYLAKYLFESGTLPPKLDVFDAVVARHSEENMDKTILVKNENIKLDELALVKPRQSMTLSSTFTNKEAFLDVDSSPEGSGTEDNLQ
T cruzi inh – T. cruzi replication inhibition. T. cruzi beta-gal in NIH3T3, luminescence, 90 h. 300,000 tested, 1.4% active. inhibition, % (no concentration beside the values);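 active means mean inhibition across valid replicates above about 55%, limit read from the data; inconclusive means mean below that limit but half or more replicates reach it; inactive means mean below it, under half of replicates reach it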;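 further: signal also drops with host cell toxicity which is not excluded here; higher percent means less beta-gal luminescence so fewer parasites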
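System: mouse NIH/3T3 fibroblasts infected with β-gal-expressing T. cruzi Tulahuen C4 / Input: NIH/3T3 cells, 5,000 per well / Buffer or medium: Low-serum DMEM with 2% FBS / Probe or stimulus: 5000 reporter trypomastigotes per well / Schedule: ≥90 h infection period, 3 h prior cell attachment / Measured by: GalScreen luminescence, 60 min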
CHT inh – inhibitors of human choline transporter CHT | Q9GZV3 | CHT-expressing cells, membrane potential dye, choline response; stronger effect = lower value | B-score at 10 µM | 310,000 tested, 0.86% active | AID 488975;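 active means B-score over 3 SD under the library average, and starting fluorescence ratio not unusually high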;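 further: choline stimulus applied at its EC90 after an EC20 pre-addition; B-score computed on integrated fluorescence ratio after choline addition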
CHT activ conf – confirmation of human choline transporter (CHT) activators. CHT-expressing cells, membrane potential dye fluorescence (FDSS); % of choline EC20–EC90 response window; HEK293 expressing CHT LV-AA mutant; choline added at its EC20. activation, % at 10 µM. AID 504833. shares compounds with CHT PAM. 2,500 tested, 91% active;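 active means primary screen active, with duplicate mean activation above negative control mean plus 3 SD, cut at about 11% in these data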
HEK293 MP dye – CHT activator counter-screen hit in parental HEK293 cells; shares compounds with CHT PAM; membrane potential dye fluorescence (FDSS); measured after EC20 choline addition; ratio readout change at 10 µM, hits read low; 2,500 tested, 62% active; AID 623908;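 active means duplicate-averaged ratio beyond 3 SD from buffer wells, up or down, though filed actives are nearly all decreases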
A number is an active result; i = inactive; ? = inconclusive; nt = no result given. An excerpt weighted towards active compounds, which were near 2.6% of everything screened.

SMILES | PolyA inhibitor | CHT PAM | T cruzi inh | CHT inh | CHT activ conf | HEK293 MP dye
CCn1c2ccccc2c2nn(C)c(=N)nc21 | i | 7.2 | i | i | 66 | -70
COc1ccc(CN(C)C(C)C(=O)Nc2cccc3ccccc23)cc1 (stereo not given) | i | i | i | i | i | i
COc1ccc(S(=O)(=O)N2CCCOC2CNC(=O)C(=O)NCc2cccnc2)cc1 (stereo not given) | i | i | i | i | nt | nt
Cc1ccc2nc(N=C(N)N)nc(C)c2c1 | i | i | i | i | 56 | -55
COc1ccc(OC)c(CN2CCN(C(=O)c3ccc(NS(=O)(=O)c4cccc([N+](=O)[O-])c4)cc3)CC2)c1 | i | i | i | i | nt | nt
FC(F)(F)COc1cc(-c2nnc(SCc3ccccc3)n2Cc2ccco2)cc(OCC(F)(F)F)n1 | i | 9.2 | ? | i | 24 | i
O=C(/C=C/c1ccco1)N(Cc1cccc(F)c1)C1CCS(=O)(=O)C1 (stereo not given) | i | i | i | i | nt | nt
CC(C)C(=O)NC(c1cccc([N+](=O)[O-])c1)c1ccc2cccnc2c1O (stereo not given) | i | i | i | i | nt | nt
CC(C)(C(=O)O)c1ccc([C@H](O)CCCN2CCC(C(O)(c3ccccc3)c3ccccc3)CC2)cc1 | i | i | i | i | nt | nt
COc1ccc(CN2CCc3c([nH]c4ccccc34)C2)c(OC)c1C | i | i | i | i | 32 | i
COC(=O)c1ccc(OCCN2C3=NCCN3c3ccccc32)cc1 | i | i | i | i | 17 | -40
CCCCn1c(N)c(N(CCOC)C(=O)c2ccc(COc3ccccc3)o2)c(=O)[nH]c1=O | i | 6.7 | i | i | 16 | i
Cc1nc2ccc([N+](=O)[O-])cc2c(=O)n1Cc1ccccc1Br | i | i | i | i | nt | nt
Cc1nc(N2CCN(C(=O)c3ccco3)CC2)c2c3c(sc2n1)CCCC3 | i | i | i | i | nt | nt
CCc1ccc(C(C(=O)NC2CCCC2)N(Cc2cccnc2)C(=O)c2csnn2)cc1 (stereo not given) | i | i | i | i | nt | nt
CC(=O)Nc1ccc(NC(=O)C(C)OC(=O)c2cccc(S(=O)(=O)N3CCCC3)c2)cc1 (stereo not given) | i | i | i | i | nt | nt
CCN(CC(=O)Nc1c(F)cccc1F)C(=O)COc1ccc2c(c1)CCC2 | i | i | i | i | nt | nt
COc1ccc(CCC(=O)NCC23CC4CC(CC(C4)C2)C3)cc1 | i | i | i | i | nt | nt
CC(C)(C)OC(=O)NC(CNCc1ccccc1)Cc1ccccc1 (stereo not given) | i | i | i | i | nt | nt
COc1ccc(OC)c(Nc2nc(-c3ccncc3)nc3ccccc23)c1 | i | i | i | i | nt | nt
Cc1ccccc1C(=O)NNS(=O)(=O)c1cccc([N+](=O)[O-])c1 | i | i | i | i | nt | nt
COc1cccc(CN2CCN(Cc3nc4c(s3)CCCC4)CC2CCO)c1 (stereo not given) | i | i | i | i | nt | nt
COc1ccc(N2C(=O)/C(=C\c3ccco3)N=C2SCC(=O)N(C(C)C)C(C)C)cc1Cl | i | i | i | i | 13 | i
Cc1ccc(-n2nc3c(=O)n(CC(=O)NCCc4ccccc4C)nc(C)c3c2C)cc1 | i | i | i | i | nt | nt
O=C(O)c1cccc(NC(=S)NC(NC(=O)c2cccc([N+](=O)[O-])c2)C(Cl)(Cl)Cl)c1 (stereo not given) | i | i | i | i | nt | nt
SMILES | PolyA inhibitor | CHT PAM | T cruzi inh | CHT inh | CHT activ conf | HEK293 MP dye
CC(=O)c1c(C)nc2ccccc2c1N | i | 8.6 | i | i | 56 | -44
COc1ccc(OC)c(S(=O)(=O)NCC(c2ccc3c(c2)OCO3)N2CCOCC2)c1 (stereo not given) | i | i | i | i | nt | nt
C=CCOc1ccc(Br)cc1CNCCCN1CCOCC1 | i | i | i | i | 29 | i
C=CCOC(=O)C1=C[C@@H](c2csc3ccccc23)C[C@@H](OCCCCO)O1 | i | i | i | i | 20 | i
COc1ccc(-c2nc3n(c2C)CCC3)cc1 | i | 6.4 | i | i | 57 | -63
CNC(=O)/C(C#N)=C/c1c(N2CCN(C)CC2)nc2c(C)cccn2c1=O | i | i | i | i | 58 | -56
Cc1sc2nc(CN3CCC(C)CC3)nc(Cl)c2c1C | i | i | i | i | nt | nt
CCC(=O)N1CCN(c2ccnc3cc(Cl)ccc23)CC1 | i | 7.6 | i | i | 68 | -63
Cn1c(=O)c2c(nc(CN3CCCCC3)n2CCc2ccccc2)n(C)c1=O | i | 12 | nt | i | 47 | i
